What was measured:
[1] = organism: Rattus norvegicus; assay: Tissue biodistribution into estrogen-primed immature female rat fat at 1 hr time interval; format: ADME, organism-based, Adipose tissue; conditions: in vivo
In short: (§1)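 Immature female Sprague-Dawley rats (25 days old, ≈50 g, five per time point) primed with estradiol, 5 μg sc daily for 2 days in 50% ethanol/sunflower seed oil, used 24 h after the last injection. The 18F-labeled ligand was given iv by tail vein in 10% ethanol/saline. Decapitated at 1 or 3 h; blood and organs weighed and gamma-counted. Reported as %ID/g ± SD, n = 5.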

[2] = organism: Rattus norvegicus; assay: Tissue biodistribution into estrogen-primed immature female rat fat at 1 hr blocked time interval; format: ADME, organism-based, Adipose tissue; conditions: in vivo; in short: as §1
[3] = organism: Rattus norvegicus; assay: Tissue biodistribution into estrogen-primed immature female rat lung at 1 hr low time interval; format: ADME, organism-based; conditions: in vivo; in short: as §1
[4] = organism: Rattus norvegicus; assay: Tissue biodistribution into estrogen-primed immature female rat brain at 1 hr low time interval; format: ADME, organism-based; conditions: in vivo; in short: as §1
[5] = organism: Rattus norvegicus; assay: Tissue biodistribution into estrogen-primed immature female rat uterus at 1 hr low time interval; format: ADME, organism-based; conditions: in vivo; in short: as §1
[6] = organism: Rattus norvegicus; assay: Tissue biodistribution into estrogen-primed immature female rat lung at 1 hr time interval; format: ADME, organism-based; conditions: in vivo; in short: as §1
[7] = biological target: T1, Progesterone receptor (Homo sapiens) (UniProt P06401); assay: Binding selectivity index as the ratio of RBA value to that of NSB value.
T1 sequence (whole entry): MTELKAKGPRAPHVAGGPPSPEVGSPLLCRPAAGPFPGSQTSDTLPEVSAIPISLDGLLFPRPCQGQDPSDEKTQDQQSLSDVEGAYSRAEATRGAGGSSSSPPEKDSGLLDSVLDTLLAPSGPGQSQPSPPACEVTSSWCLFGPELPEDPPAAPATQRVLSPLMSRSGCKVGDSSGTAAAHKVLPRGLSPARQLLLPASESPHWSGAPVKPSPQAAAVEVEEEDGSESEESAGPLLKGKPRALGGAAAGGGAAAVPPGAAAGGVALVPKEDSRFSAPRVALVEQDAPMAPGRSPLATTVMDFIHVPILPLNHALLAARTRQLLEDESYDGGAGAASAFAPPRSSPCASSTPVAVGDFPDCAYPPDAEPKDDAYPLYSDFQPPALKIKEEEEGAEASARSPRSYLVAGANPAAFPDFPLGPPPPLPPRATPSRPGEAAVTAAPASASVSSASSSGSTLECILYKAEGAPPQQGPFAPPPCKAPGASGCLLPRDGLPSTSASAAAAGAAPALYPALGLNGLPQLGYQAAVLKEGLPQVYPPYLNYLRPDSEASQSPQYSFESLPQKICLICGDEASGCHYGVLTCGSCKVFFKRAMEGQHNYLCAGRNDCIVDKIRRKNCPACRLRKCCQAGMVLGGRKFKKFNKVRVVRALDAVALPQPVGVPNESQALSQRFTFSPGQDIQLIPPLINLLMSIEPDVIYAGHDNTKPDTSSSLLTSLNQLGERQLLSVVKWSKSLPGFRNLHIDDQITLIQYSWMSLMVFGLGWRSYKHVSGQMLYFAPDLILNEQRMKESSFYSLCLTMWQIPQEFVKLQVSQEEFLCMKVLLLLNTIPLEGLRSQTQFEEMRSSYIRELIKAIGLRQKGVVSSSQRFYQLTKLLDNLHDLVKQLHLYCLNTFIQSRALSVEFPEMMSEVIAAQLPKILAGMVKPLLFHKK
In short: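 BSI calculated as the ratio of RBA to NSB.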

[8] = Partition coefficient (logP); format: physicochemical; conditions: octanol/water; read-out: logP
In short: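 log P(o/w) (octanol/water) estimated by a reversed-phase HPLC method.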

[9] = organism: Rattus norvegicus; assay: Tissue biodistribution into estrogen-primed immature female rat lung at 3 hr time interval; format: ADME, organism-based; conditions: in vivo; in short: as §1
[10] = organism: Rattus norvegicus; assay: Tissue biodistribution into estrogen-primed immature female rat uterus/muscle at 3 hr time interval; format: ADME, organism-based; conditions: in vivo
[11] = biological target: T1, Progesterone receptor (Homo sapiens); assay: Nonspecific binding affinity against progesterone receptor was estimated relative to compound R5020
[12] = organism: Rattus norvegicus; assay: Tissue biodistribution into estrogen-primed immature female rat uterus/muscle at 1 hr blocked time interval; format: ADME, organism-based; conditions: in vivo; in short: as §1
[13] = organism: Rattus norvegicus; assay: Tissue biodistribution into estrogen-primed immature female rat kidney at 1 hr blocked time interval; format: ADME, organism-based; conditions: in vivo; in short: as §1
[14] = organism: Rattus norvegicus; assay: Tissue biodistribution into estrogen-primed immature female rat bone at 1 hr low time interval; format: ADME, organism-based, Bone element; conditions: in vivo; in short: as §1
[15] = organism: Rattus norvegicus; assay: Tissue biodistribution into estrogen-primed immature female rat liver at 1 hr blocked time interval; format: ADME, organism-based; conditions: in vivo; in short: as §1
[16] = organism: Rattus norvegicus; assay: Tissue biodistribution into estrogen-primed immature female rat muscle at 3 hr time interval; format: ADME, organism-based; conditions: in vivo; in short: as §1
[17] = organism: Rattus norvegicus; assay: Tissue biodistribution into estrogen-primed immature female rat bone at 3 hr time interval; format: ADME, organism-based, Bone element; conditions: in vivo; in short: as §1
[18] = organism: Rattus norvegicus; assay: Tissue biodistribution into estrogen-primed immature female rat bone at 1 hr time interval; format: ADME, organism-based, Bone element; conditions: in vivo; in short: as §1
[19] = biological target: T1, Progesterone receptor (Homo sapiens); assay: Relative binding affinity against progesterone receptor at 0 degree Celsius determined in a competitive radiometric binding assay (R5020=100%).
In short: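 Competitive radiometric binding at 0 °C against tritium-labeled R5020 as the standard (RBA = 100). Values are the average of two experiments.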

[20] = organism: Rattus norvegicus; assay: Tissue biodistribution into estrogen-primed immature female rat uterus/blood at 1 hr low time interval; format: ADME, organism-based; conditions: in vivo; in short: as §1
[21] = organism: Rattus norvegicus; assay: Tissue biodistribution into estrogen-primed immature female rat uterus at 1 hr time interval; format: ADME, organism-based; conditions: in vivo; in short: as §1
[22] = organism: Rattus norvegicus; assay: Tissue biodistribution into estrogen-primed immature female rat blood at 1 hr low time interval; format: ADME, organism-based; conditions: in vivo; in short: as §1
[23] = organism: Rattus norvegicus; assay: Tissue biodistribution into estrogen-primed immature female rat muscle at 1 hr low time interval; format: ADME, organism-based; conditions: in vivo; in short: as §1
[24] = organism: Rattus norvegicus; assay: Tissue biodistribution into estrogen-primed immature female rat uterus/muscle at 1 hr low time interval; format: ADME, organism-based; conditions: in vivo; in short: as §1
[25] = organism: Rattus norvegicus; assay: Tissue biodistribution into estrogen-primed immature female rat uterus/blood at 3 hr time interval; format: ADME, organism-based; conditions: in vivo; in short: as §1
[26] = organism: Rattus norvegicus; assay: Tissue biodistribution into estrogen-primed immature female rat kidney at 3 hr time interval; format: ADME, organism-based; conditions: in vivo; in short: as §1

Injected dose/g [1]: 2.86%
Injected dose/g [2]: 3.48%
Injected dose/g [3]: 1.23%
Injected dose/g [4]: 0.34%
Injected dose/g [5]: 3.46%
Injected dose/g [6]: 1.92%
BSI [7]: 159
logP [8]: 4.13
Injected dose/g [9]: 0.27%
ratio [10]: 53.1
NSB [11]: 1.09
uterus/muscle ratio [12]: 2.68
Injected dose/g [13]: 1.84%
Injected dose/g [14]: 0.84%
Injected dose/g [15]: 1.52%
Injected dose/g [16]: 0.2%
Injected dose/g [17]: 1.51%
Injected dose/g [18]: 1.15%
RBA [19]: 173
Injected dose/g [20]: 10%
Injected dose/g [21]: 6.51%
Injected dose/g [22]: 0.35%
Injected dose/g [23]: 0.25%
Injected dose/g [24]: 12.09%
uterus/blood ratio [25]: 71.1
Injected dose/g [26]: 0.76%
Compound: CC1(c2ccco2)O[C@@H]2CC3C4CCC5=CC(=O)CC[C@@H]5C4CC[C@]3(C)[C@]2(C(=O)CF)O1 (stereo partly specified)

From ChEMBL document CHEMBL1128440 (J Med Chem, 1995)
